Measurements taken from ChEMBL document CHEMBL1817631, “Synthesis and characterization of tritylthioethanamine derivatives with potent KSP inhibitory activity” (Bioorg Med Chem, 2011).
Activity calls are given as the source filed them. The calls are words filed in the database; no cut-off is given here.

Assays:
SK-OV-3 [1] = assay: Growth inhibition of human SKOV3 cells; assay type: functional
[2] = Inhibition of bipolar spindle formation in Strongylocentrotus purpuratus eggs; assay type: functional, Egg
In short: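 S. purpuratus eggs (gametes released with 0.5M KCl) were fertilized in artificial seawater with 2 mM 3-amino triazole and stripped of envelopes 20 min post-fertilization. They were then cultured with 0.1% DMSO or inhibitor at 100 nM–100 μM, fixed at first mitosis and stained for microtubules and DNA. 100 cells per condition were scored for bipolar spindles to derive EC50.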

HeLa [3] = assay: Induction of KSP depletion in human HeLa cells after 4 hrs by immunofluorescence analysis; assay type: functional, cell-based
In short: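 HeLa cells were treated 4 h across a concentration series of compound in DMSO, then fixed in 100% MeOH at −20 °C. They were probed overnight at 4 °C with mouse anti-KSP and rabbit anti-EB1 to mark microtubules, with Alexa Fluor secondaries and DNA counterstain. KSP (green channel) images were taken at equivalent exposure times.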

UO-31 = assay: Growth inhibition of human UO31 cells; assay type: functional
NCI-H226 = assay: Growth inhibition of human NCI-H226 cells; assay type: functional
OVCAR-5 = assay: Growth inhibition of human OVCAR5 cells; assay type: functional
[4] = target: T1, Kinesin-like protein Klp61F (Drosophila melanogaster) (UniProt P46863); assay: Inhibition of Drosophila melanogaster Klp61F in S2 cells at 100 uM up to 7 hrs by immunofluorescence analysis; assay type: cell-based
T1 sequence (whole entry): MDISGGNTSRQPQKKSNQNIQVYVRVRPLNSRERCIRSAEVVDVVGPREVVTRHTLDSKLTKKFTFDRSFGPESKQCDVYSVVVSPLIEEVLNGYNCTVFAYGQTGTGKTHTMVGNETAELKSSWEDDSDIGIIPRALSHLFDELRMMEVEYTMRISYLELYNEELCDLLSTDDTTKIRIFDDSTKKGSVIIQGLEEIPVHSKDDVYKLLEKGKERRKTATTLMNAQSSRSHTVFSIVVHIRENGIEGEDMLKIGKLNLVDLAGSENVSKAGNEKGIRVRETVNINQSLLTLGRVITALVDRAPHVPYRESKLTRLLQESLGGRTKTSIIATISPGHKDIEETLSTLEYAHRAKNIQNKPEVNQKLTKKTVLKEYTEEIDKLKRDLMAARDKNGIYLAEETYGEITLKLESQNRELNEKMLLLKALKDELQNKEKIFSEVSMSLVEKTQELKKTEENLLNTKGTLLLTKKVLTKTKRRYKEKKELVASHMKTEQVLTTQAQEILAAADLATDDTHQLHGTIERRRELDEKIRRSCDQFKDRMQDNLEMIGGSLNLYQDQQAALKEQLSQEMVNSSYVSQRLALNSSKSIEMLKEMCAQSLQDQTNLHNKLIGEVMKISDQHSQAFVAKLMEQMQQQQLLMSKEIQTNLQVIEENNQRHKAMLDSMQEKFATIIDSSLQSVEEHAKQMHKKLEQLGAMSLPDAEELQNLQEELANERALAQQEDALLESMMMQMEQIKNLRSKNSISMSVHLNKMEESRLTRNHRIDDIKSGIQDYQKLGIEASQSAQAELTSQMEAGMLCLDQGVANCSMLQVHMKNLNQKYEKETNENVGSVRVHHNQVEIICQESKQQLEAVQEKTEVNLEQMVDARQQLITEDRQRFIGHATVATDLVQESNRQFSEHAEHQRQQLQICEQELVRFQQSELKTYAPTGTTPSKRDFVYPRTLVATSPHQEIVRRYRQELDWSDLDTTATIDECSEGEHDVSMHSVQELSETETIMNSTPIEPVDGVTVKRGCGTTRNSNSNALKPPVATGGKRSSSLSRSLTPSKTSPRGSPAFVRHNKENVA
In short: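 Drosophila S2 cells were exposed to compound over a three-log concentration range up to 100 μM, with treatments extending up to 7 h. Bipolar spindle formation was scored by immunofluorescence.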

[5] = Growth inhibition of human […] cells; assay type: functional
HCT-15 = assay: Growth inhibition of human HCT15 cells; assay type: functional
K562 = assay: Growth inhibition of human K562 cells; assay type: functional
UACC-257 = assay: Growth inhibition of human UACC257 cells; assay type: functional
SK-MEL-5 = assay: Growth inhibition of human SK-MEL-5 cells; assay type: functional
SW-620 = assay: Growth inhibition of human SW620 cells; assay type: functional
U-251 = assay: Growth inhibition of human U251 cells; assay type: functional
SF-539 = assay: Growth inhibition of human SF539 cells; assay type: functional
SR = assay: Growth inhibition of human SR cells; assay type: functional
HCC 2998 = assay: Growth inhibition of human HCC2998 cells; assay type: functional
OVCAR-3 = assay: Growth inhibition of human OVCAR3 cells; assay type: functional
SK-OV-3 [6] = assay: Ratio of GI50 for human M14 cells to GI50 for human SK-OV-3 cells; assay type: functional
HeLa [7] = assay: Inhibition of bipolar spindle formation in human HeLa cells at 1 uM; assay type: functional, cell-based
In short: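 HeLa cells were grown in MEM with Earle's BSS, 10% FBS, sodium bicarbonate and pyruvate at 37°C in 5% CO2. They were exposed to compound in DMSO for 4 h, with 0.1% DMSO as carrier control. Cells were fixed in −20°C methanol and immunostained for tubulin, with DNA counterstained. Bipolar spindle formation was scored in 100 mitotic cells per condition.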

MOLT-4 = assay: Growth inhibition of human MOLT4 cells; assay type: functional
HCT-116 = assay: Growth inhibition of human HCT116 cells; assay type: functional
SNB-75 = assay: Growth inhibition of human SNB75 cells; assay type: functional
NCI-H322M = assay: Growth inhibition of human NCI-H322M cells; assay type: functional
EKVX = assay: Growth inhibition of human EKVX cells; assay type: functional
HT-29 = assay: Growth inhibition of human HT-29 cells; assay type: functional
M14 = assay: Growth inhibition of human M14 cells; assay type: functional
COLO 205 = assay: Growth inhibition of human COLO205 cells; assay type: functional
SK-MEL-28 = assay: Growth inhibition of human SK-MEL-28 cells; assay type: functional
OVCAR-4 = assay: Growth inhibition of human OVCAR4 cells; assay type: functional
CAKI-1 = assay: Growth inhibition of human Caki1 cells; assay type: functional
TK-10 = assay: Growth inhibition of human TK10 cells; assay type: functional
UACC-62 = assay: Growth inhibition of human UACC62 cells; assay type: functional
A549 = assay: Growth inhibition of human A549 cells; assay type: functional
SF-268 = assay: Growth inhibition of human SF268 cells; assay type: functional
CCRF-CEM = assay: Growth inhibition of human CCRF-CEM cells; assay type: functional
NCI-H23 = assay: Growth inhibition of human NCI-H23 cells; assay type: functional
Malme-3M = assay: Growth inhibition of human MALME-3M cells; assay type: functional
786-0 = assay: Growth inhibition of human 786-0 cells; assay type: functional
OVCAR-8 = assay: Growth inhibition of human OVCAR8 cells; assay type: functional
NCI-H522 = assay: Growth inhibition of human NCI-H522 cells; assay type: functional
HeLa [8] = assay: Effect on interphase microtubule organization in human HeLa cells at 1 uM; assay type: functional, cell-based
In short: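 HeLa cells were grown in MEM/Earle's BSS with 10% FBS at 37 °C and 5% CO2, then treated 4 h with 1 μM compound or 0.1% DMSO carrier. Cells were fixed in 100% MeOH at −20 °C and blocked in PBS-5% BSA. They were stained overnight at 4 °C with mouse anti-tubulin and for DNA, then imaged by epifluorescence with structured illumination.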

IGROV-1 = assay: Growth inhibition of human IGROV1 cells; assay type: functional
[9] = target: Kinesin-like protein KIF11 (Homo sapiens, UniProt P52732); assay: Inhibition of human recombinant microtubule-activated KSP motor domain ATPase activity after 10 mins by end-point assay
ACHN = assay: Growth inhibition of human ACHN cells; assay type: functional
SK-MEL-2 = assay: Growth inhibition of human SK-MEL-2 cells; assay type: functional
SN12C = assay: Growth inhibition of human SN12C cells; assay type: functional
LOX IMVI = assay: Growth inhibition of human LOXIMVI cells; assay type: functional
SF-295 = assay: Growth inhibition of human SF295 cells; assay type: functional
SNB-19 = assay: Growth inhibition of human SNB19 cells; assay type: functional
HOP-62 = assay: Growth inhibition of human HOP62 cells; assay type: functional

Sequence of Kinesin-like protein KIF11 (P52732 whole entry, the tested form may be a part): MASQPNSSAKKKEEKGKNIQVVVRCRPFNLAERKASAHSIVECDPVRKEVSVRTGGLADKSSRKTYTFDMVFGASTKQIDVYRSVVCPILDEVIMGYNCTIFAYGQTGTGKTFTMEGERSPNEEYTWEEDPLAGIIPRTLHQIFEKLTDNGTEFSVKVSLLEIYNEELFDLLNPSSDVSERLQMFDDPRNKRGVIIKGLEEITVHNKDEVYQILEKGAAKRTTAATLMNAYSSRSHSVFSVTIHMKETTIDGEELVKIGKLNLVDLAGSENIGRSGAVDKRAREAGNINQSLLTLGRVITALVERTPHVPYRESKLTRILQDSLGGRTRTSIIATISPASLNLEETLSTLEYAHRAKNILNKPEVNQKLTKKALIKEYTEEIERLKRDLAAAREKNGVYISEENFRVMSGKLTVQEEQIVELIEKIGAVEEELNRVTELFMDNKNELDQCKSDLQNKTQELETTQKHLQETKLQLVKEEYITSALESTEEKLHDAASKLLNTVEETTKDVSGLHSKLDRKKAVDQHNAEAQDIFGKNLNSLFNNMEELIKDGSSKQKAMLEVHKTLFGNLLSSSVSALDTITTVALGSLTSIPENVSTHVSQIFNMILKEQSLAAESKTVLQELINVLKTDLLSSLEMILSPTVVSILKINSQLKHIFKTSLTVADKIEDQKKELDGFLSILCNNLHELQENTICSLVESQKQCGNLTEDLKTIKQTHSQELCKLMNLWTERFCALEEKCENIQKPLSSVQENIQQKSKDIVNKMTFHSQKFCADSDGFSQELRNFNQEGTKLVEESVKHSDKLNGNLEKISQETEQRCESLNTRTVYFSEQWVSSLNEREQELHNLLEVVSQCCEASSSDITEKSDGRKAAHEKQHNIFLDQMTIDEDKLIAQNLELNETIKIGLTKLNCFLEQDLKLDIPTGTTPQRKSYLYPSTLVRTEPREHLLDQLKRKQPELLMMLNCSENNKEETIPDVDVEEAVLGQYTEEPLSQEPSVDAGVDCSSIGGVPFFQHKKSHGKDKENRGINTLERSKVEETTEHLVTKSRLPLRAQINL

N[C@@H](CSC(c1ccccc1)(c1ccccc1)c1ccccc1)C(=O)O [S-TRITYL-L-CYSTEINE]
GI50 (SK-OV-3 [1]): 100000 nM | EC50 [2]: ≥ 100000 nM | Activity (HeLa [3]): Dose-dependent effect | GI50 (UO-31): 100000 nM | GI50 (NCI-H226): 100000 nM | GI50 (OVCAR-5): 100000 nM | inhibition [4]: inactive

COc1ccc(C(SCCN)(c2ccccc2)c2ccccc2)cc1
GI50 (SK-OV-3 [1]): 80 nM | GI50 [5]: 310 nM | GI50 (HCT-15): 50 nM | GI50 (K562): 40 nM | GI50 (UACC-257): 700 nM | GI50 (SK-MEL-5): 50 nM | GI50 (SW-620): 70 nM | GI50 (U-251): 50 nM | GI50 (SF-539): 250 nM | GI50 (SR): 130 nM | GI50 (UO-31): 500 nM | GI50 (HCC 2998): 240 nM | GI50 (OVCAR-3): 150 nM | RatioGI50 (SK-OV-3 [6]): 1250 | inhibition (HeLa [7]): Active | GI50 (MOLT-4): 500 nM | GI50 (HCT-116): 40 nM | GI50 (SNB-75): 600 nM | GI50 (NCI-H322M): 60 nM | GI50 (EKVX): 390 nM | GI50 (HT-29): 350 nM | GI50 (M14): 30 nM | GI50 (COLO 205): 210 nM | GI50 (SK-MEL-28): 640 nM | GI50 (OVCAR-4): 1400 nM | GI50 (CAKI-1): 190 nM | GI50 (TK-10): 1560 nM | GI50 (UACC-62): 400 nM | GI50 (A549): 100 nM | GI50 (SF-268): 150 nM | GI50 (CCRF-CEM): 160 nM | GI50 (NCI-H23): 510 nM | GI50 (Malme-3M): 220 nM | GI50 (786-0): 400 nM | GI50 (OVCAR-8): 120 nM | GI50 (NCI-H522): 40 nM | GI50 (NCI-H226): 1740 nM | Activity (HeLa [8]): inactive | GI50 (OVCAR-5): 570 nM | GI50 (IGROV-1): 150 nM | IC50 [9]: 136 nM | GI50 (ACHN): 690 nM | GI50 (SK-MEL-2): 60 nM | GI50 (SN12C): 130 nM | GI50 (LOX IMVI): 500 nM | GI50 (SF-295): 180 nM | inhibition [4]: inactive | GI50 (SNB-19): 340 nM | GI50 (HOP-62): 660 nM

COc1ccc(C(SC[C@H](N)C(=O)O)(c2ccccc2)c2ccccc2)cc1
inhibition [4]: inactive
